The results in this text go back to ChEMBL document CHEMBL4414562, “Discovery of the First in Vivo Active Inhibitors of the Soluble Epoxide Hydrolase Phosphatase Domain” (J Med Chem, 2019).

Assay [1] concerns Rattus norvegicus. Kind of assay: Inhibition of sEH-P in Sprague-Dawley rat assessed as effect on ratio of sn1-18:2 LPA to corresponding monoacylglycerol species in plasma at 30 mg/kg, po after 8 hrs by LC-MS/MS analysis. The class given is functional, organism-based. In short, it runs like this:
(§1)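 Male Sprague-Dawley rats given a single oral dose of 30 mg/kg or vehicle (n = 3 per group). Plasma collected 8 h later. Epoxy fatty acid/diol ratios and LPA/corresponding MAG ratios quantified by LC−MS/MS.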

Assay [2] can be described thus: Binding affinity to hexa-His-tagged human soluble epoxide hydrolase N-terminal phosphatase domain expressed in Escherichia coli BL21(DE3) by ITC assay. In short, it runs like this:
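Inverse-mode ITC with 185 μM freshly prepared sEH-P in the syringe and inhibitor in the cell. Both in 50 mM acetate, 10 mM MgCl2, 5% glycerol, pH 5.75 with 2% DMSO. Run at 25 °C, 350 rpm stirring, 20−25 injections of 8−10 μL, 200 s spacing. Inhibitor concentration chosen to optimize curve shape. Heats fitted to a single-site model.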
On the technique in general: Isothermal titration calorimetry measures the heat released or taken up as one component is titrated into another.

Assay [3] deals with T1, Bifunctional epoxide hydrolase 2 (Homo sapiens, UniProt P34913).
T1 sequence (P34913 whole entry): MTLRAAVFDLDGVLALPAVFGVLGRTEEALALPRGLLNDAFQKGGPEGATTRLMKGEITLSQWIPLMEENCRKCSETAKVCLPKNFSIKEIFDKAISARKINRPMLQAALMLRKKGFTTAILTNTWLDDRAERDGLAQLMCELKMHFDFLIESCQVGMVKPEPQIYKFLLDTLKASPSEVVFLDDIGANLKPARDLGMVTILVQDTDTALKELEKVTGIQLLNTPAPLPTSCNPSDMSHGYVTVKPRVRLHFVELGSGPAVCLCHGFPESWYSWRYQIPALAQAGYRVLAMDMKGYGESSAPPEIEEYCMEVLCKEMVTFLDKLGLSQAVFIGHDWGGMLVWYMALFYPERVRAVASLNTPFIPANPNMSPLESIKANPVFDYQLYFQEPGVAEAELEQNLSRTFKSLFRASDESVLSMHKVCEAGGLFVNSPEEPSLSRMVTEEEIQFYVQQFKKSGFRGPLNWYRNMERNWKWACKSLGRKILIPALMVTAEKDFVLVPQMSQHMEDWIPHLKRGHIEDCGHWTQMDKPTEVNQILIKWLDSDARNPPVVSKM
Kind of assay: Inhibition of hexa-His-tagged human soluble epoxide hydrolase C-terminal hydrolase domain expressed in Escherichia coli BL21(DE3) pre-incubated for 30 mins before PHOME substrate addition by fluorescence based assay.

In assay [4] the test system is Rattus norvegicus. Kind of assay: Inhibition of sEH-H in Sprague-Dawley rat assessed as effect on ratio of 14,15-EET to 14,15-DHET in plasma at 30 mg/kg, po after 8 hrs by LC-MS/MS analysis. The class given is functional, organism-based. The method, boiled down: as §1
The target of assay [5] is Prostaglandin G/H synthase 1 (Homo sapiens, UniProt P23219). In words: Inhibition of COX1 in A23187-stimulated human platelets assessed as reduction in TXA2 production. The method, boiled down:
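Washed human platelets preincubated with increasing compound concentrations, then challenged with calcium ionophore A23187. TXB2 (stable TXA2 metabolite) in supernatant quantified by LC−MS/MS with TXB2-d4 internal standard.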

Assay [6] concerns Rattus norvegicus. Kind of assay: Inhibition of sEH-H in Sprague-Dawley rat assessed as effect on ratio of 12,13-EpOME to 12,13-DiHOME in plasma at 30 mg/kg, po after 8 hrs by LC-MS/MS analysis. The class given is functional, organism-based. The method, boiled down: as §1
The test system of assay [7] is Rattus norvegicus. Kind of assay: Inhibition of sEH-P in Sprague-Dawley rat assessed as effect on ratio of sn1-20:4 LPA to corresponding monoacylglycerol species in plasma at 30 mg/kg, po after 8 hrs by LC-MS/MS analysis. The class given is functional, organism-based. The method, boiled down: as §1
Assay [8] addresses T1, Bifunctional epoxide hydrolase 2. Kind of assay: Inhibition of phosphatase activity of full length human soluble epoxide hydrolase pre-incubated for 30 mins before FDP substrate addition by fluorescence based assay.
The target is the same in assay [9]. In words: Inhibition of hydrolase activity of full length human soluble epoxide hydrolase pre-incubated for 30 mins before PHOME substrate addition by fluorescence based assay. In short, it runs like this: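 Hydrolase assay with 0.1 μM full-length enzyme in Bis-Tris pH 7 containing 0.1 mg/mL BSA and 0.01% Triton X-100. Reaction started with PHOME (50 μM final). Triplicates.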

In assay [10] the target is T2, Bifunctional epoxide hydrolase 2 (Rattus norvegicus, UniProt P80299).
T2 sequence (P80299 whole entry): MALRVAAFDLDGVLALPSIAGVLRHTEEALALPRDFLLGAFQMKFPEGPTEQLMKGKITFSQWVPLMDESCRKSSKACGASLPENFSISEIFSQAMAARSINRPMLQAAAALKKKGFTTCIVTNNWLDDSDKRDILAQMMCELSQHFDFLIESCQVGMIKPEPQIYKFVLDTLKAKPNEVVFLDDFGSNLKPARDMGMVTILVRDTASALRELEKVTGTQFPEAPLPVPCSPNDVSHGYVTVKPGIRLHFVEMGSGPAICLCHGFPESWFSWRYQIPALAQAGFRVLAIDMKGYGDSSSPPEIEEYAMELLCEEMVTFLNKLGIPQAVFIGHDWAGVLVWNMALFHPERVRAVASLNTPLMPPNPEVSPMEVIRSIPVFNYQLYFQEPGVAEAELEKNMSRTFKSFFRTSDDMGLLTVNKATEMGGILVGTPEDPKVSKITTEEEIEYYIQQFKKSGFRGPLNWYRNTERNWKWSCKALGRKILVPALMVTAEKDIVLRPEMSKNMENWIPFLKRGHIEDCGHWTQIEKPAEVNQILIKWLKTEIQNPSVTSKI
Kind of assay: Inhibition of phosphatase activity of full length rat soluble epoxide hydrolase pre-incubated for 30 mins before FDP substrate addition by fluorescence based assay.

Molecules are shown by their SMILES. Active and inactive are the calls of the source. No cut-off for these calls is given here. Where only a bound is given, the exact number is not on record here.

Chain of Prostaglandin G/H synthase 1 (P23219 whole entry): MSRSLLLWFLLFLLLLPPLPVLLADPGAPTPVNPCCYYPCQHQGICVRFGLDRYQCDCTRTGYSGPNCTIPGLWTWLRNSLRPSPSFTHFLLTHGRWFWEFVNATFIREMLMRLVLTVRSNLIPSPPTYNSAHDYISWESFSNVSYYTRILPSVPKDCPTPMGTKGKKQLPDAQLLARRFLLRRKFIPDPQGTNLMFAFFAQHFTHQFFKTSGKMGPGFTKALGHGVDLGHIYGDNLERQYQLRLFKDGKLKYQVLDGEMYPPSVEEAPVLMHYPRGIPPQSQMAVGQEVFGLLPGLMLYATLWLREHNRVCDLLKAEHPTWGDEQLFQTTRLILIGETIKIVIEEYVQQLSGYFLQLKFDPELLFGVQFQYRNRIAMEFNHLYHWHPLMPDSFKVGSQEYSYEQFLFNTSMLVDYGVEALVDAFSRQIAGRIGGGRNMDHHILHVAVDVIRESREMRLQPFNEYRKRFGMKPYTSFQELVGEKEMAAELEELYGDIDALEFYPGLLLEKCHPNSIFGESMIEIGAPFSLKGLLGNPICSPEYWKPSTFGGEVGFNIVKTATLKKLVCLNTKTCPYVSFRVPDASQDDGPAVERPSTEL

Broadly, the ΔTm is the shift of the melting midpoint relative to a reference. The Kd is the free concentration of one partner at which half of the binding sites on the other are occupied at equilibrium, for simple one-to-one binding. Read a low Kd as tighter binding. One may read the IC50 as the point on the concentration scale where inhibition reaches its midpoint. Turning to `O=C(O)CCCc1nc(-c2ccc(Cl)c(Cl)c2)c(-c2ccccc2)o1`, the inhibition entry with Rattus norvegicus [1] and in the assay on Rattus norvegicus [7] was “Active” in each case. Also, the ΔTm in the assay filed under Homo sapiens was found to be 6.6 °C. In assay [2], this molecule yielded a Kd of 0.3 µM. For the same molecule, the IC50 stood at 12 µM in assay [3] and 1.2 µM in assay [5]. For the same molecule, the inhibition entry with Rattus norvegicus [4] and with Rattus norvegicus [6] was “inactive” each time.
As for `O=C(O)CCc1nc(-c2ccccc2)c(-c2ccccc2)o1` [OXAPROZIN], the IC50 was 70 µM in assay [8], above 300 µM in [9] and 62.5 µM in assay [10].
